# beta cell repl: inducers of MIN6 beta-cell proliferation, primary screen, ATP luminescence, uHTS. 330,000 tested, 0.29% active. MIN6 cells proliferation, ATPlite luminescence, 48 h; cells starved in 0.2% serum; 100% = growth in 10% serum. proliferation, % at 10 µM;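 active = compounds whose signal lies at least 3.5 SD above the mean of all wells on their plate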;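 also: 0% = DMSO-treated cells in low-serum medium and 100% = 10% serum control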
# TLR9-MyD88 inh: inhibitors of TLR9-MyD88 association in cells, primary screen, cell-based, CHO, BLA complementation, fluorescence. Toll-like receptor 9 (Homo sapiens) + Myeloid differentiation primary response protein …. CCF4 FRET ratio. inhibition, % at 4.98 µM. 340,000 tested, 0.21% active;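 active = inhibition above the mean over all tested compounds plus 3 SD, cut at about 21% in these data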;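 also: 0% = DMSO only wells and 100% = clavulanate BLA inhibitor control wells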
# NOD2-RIPK2 inh: NOD2-RIPK2 binding disruptors in cells, primary screen, fluorescence, CHO cells, BLA complementation; inhibition, % at 4.98 µM; Receptor-interacting serine/threonine-protein kinase 2 (Homo sapiens), O43353; 360,000 tested, 0.38% active; CCF4 ratio; in the data active = inhibition above about 21%;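 also: 0% = vehicle only and 100% = reference blocker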
# TLR4-MyD88 BLA: inhibitors of TLR4-MyD88 association in cells, primary screen, cell-based, HeLa CL3-4, BLA complementation, FRET ratio. Toll-like receptor 4 (Homo sapiens) + Myeloid differentiation primary response protein …. HeLa CL3-4 TLR4/MyD88 BLA complementation. inhibition, % at 8.4 µM. 200,000 tested, 0.18% active; in the data active = inhibition above about 25%;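 also: 0% = vehicle and 100% = reference inhibitor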
# MC4R antagonist: MC4R antagonists of cAMP signaling, primary screen, cell-based, TR-FRET, antagonist arm of biased-ligand search | Melanocortin receptor 4 (Homo sapiens), P32245 | MC4R-expressing cells, MTII-stimulated cAMP, LANCE TR-FRET | inhibition, % at 6.5 µM | 360,000 tested, 0.48% active;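 active = inhibition above its plate's cutoff, the mean of tested wells on that plate plus 3 SD, cut at about 29% in these data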;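 also: 0% = Melanotan II alone and 100% = Melanotan II plus saturating MCL0020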
#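 System – human MC4R-expressing U2OS cells · Also added – Melanotan II · Dosing – one concentration, 6.5 µM nominal · Timing – 30-min compound, 1-h challenge, 1-h detection, room temperature · Measured by – Eu-cAMP/anti-cAMP TR-FRET, emission 671 nm · Replicates – singlicate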
# MC4R barr agon: MC4R agonists recruiting beta-arrestin, primary screen, cell-based, luminescence, agonist arm of biased-ligand search; Melanocortin receptor 4 (Homo sapiens), P32245; U2OS MC4R beta-arrestin complementation; percent of melanotan II response, DMSO zero; activation, % at 8.9 µM; 360,000 tested, 0.98% active;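 active = activation above a per-plate cutoff, the mean activation of sample wells on that plate plus 3 SD, cut at about 8% in these data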
# cAMP nonselect: nonselective cAMP signaling inhibitors, parental cells, counter-screen for MC4R biased antagonist project, cell-based, TR-FRET, U2OS, forskolin, triplicate. shares compounds with MC4R antagonist. LANCE TR-FRET. inhibition, % at 6.5 µM. 1,600 tested, 26% active. AID 602193, 2012;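 active = mean inhibition over triplicates above the low-control well mean plus 3 SD, set per campaign, cut at about 13% in these data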;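 also: signal is single emission at 671 nm which falls as cellular cAMP rises; 0% = forskolin-stimulated wells and 100% = buffer without forskolin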
# MC4R antag conf: MC4R cAMP antagonists, retest, confirmation, cell-based, TR-FRET; shares compounds with MC4R antagonist; MC4R-expressing cells, MTII-stimulated cAMP; inhibition, % at 6.5 µM; 1,600 tested, 27% active; in the data active = inhibition above about 29%;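 also: 0% = agonist stimulated wells alone and 100% = agonist stimulated wells plus saturating reference antagonist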
# The depositor's hits bear a star; . = not tested or not shown. In the library only some 2.1% were active in any assay of this set; here they are far more common.
SMILES,beta cell repl,TLR9-MyD88 inh,NOD2-RIPK2 inh,TLR4-MyD88 BLA,MC4R antagonist,MC4R barr agon,cAMP nonselect,MC4R antag conf
CCOC(=O)c1ccc(-n2cncn2)nc1,0,-6,0,-2,5,0,.,.
CN1CCN(C(=O)/C(=C/c2ccccc2F)NC(=O)c2ccccc2)CC1,-1,-6,-6,.,5,0,.,.
COC(=O)c1sc(-c2ccc(Cl)cc2)cc1NC(=O)/C=C/C(=O)O,-6,-7,-15,.,47*,1,13*,20
Cc1ccccc1NC(=O)COC(=O)c1ccc(S(C)(=O)=O)c([N+](=O)[O-])c1,-6,13,7,18,47*,-2,33*,51*
COC(=O)C1=C(C(=O)OC)SC2(S1)C(C(=O)OC)=C(C(=O)OC)SC1=C2c2cccc(C)c2NC1(C)C,-4,-2,3,-9,41*,0,11,45*
CC1(C)OC(=O)C(=Cc2ccc(-c3ccc(S(N)(=O)=O)cc3)o2)C(=O)O1,1,14,-10,9,39*,-1,11,19
CCOCc1c(C(=O)NC2=Nc3ccccc3NC(CC)=C2C(=O)OCC)oc2ccccc12,-5,-1,-4,-1,38*,6,25*,17
O=C(NCCCCCCNC(=O)N1CCCCCC1)N1CCCCCC1,-2,-6,-6,4,30*,1,-3,0
Cc1ccc(F)cc1NC(=O)CCNC(=O)c1ccc([N+](=O)[O-])cc1,0,-16,-5,.,-4,1,.,.
CC[C@@]1(C(=O)OC)N[C@H](CN(C)S(=O)(=O)c2ccc(OC(F)(F)F)cc2)[C@@H]2C(=O)N(C)C(=O)[C@@H]21,3,0,1,.,10,1,.,.
O=C(Nc1cccc([N+](=O)[O-])c1)c1ccc2c(c1)C(=O)N(c1ccccn1)C2=O,0,-8,-2,.,35*,-1,12,18
CCn1cc(C(=O)O)c(=O)c2cnc(N3CCN(C(=S)Nc4ccccc4)CC3)nc21,-5,5,-4,.,31*,5,-1,-10
C[C@H]1COc2cc(N3CCC[C@@H]3CO)ccc2S(=O)(=O)N1,.,.,-5,.,.,.,.,.
COc1cc(C(C#N)N2CCC(c3ccccc3)=N2)ccc1O (configuration not stated),1,-2,4,.,11,-2,.,.
O=C(CN1C(=O)NC2(CCCC2)C1=O)Nc1ccc(S(=O)(=O)N2CCOCC2)cc1,1,-8,7,1,34*,-2,1,-3
O=C1ON=C(c2cccc([N+](=O)[O-])c2)/C1=C/c1ccc(O)cc1,-4,4,-2,9,38*,1,4,8
COCCN(CCOC)S(=O)(=O)c1ccc(C(=O)Nc2ccc(S(=O)(=O)Nc3nccc(C)n3)cc2)cc1,1,-6,-1,-5,30*,-2,-4,-16
O=C(COc1ccc2ccccc2c1)N1CCN(C(=O)c2ccc([N+](=O)[O-])cc2)CC1,0,0,2,-10,32*,0,2,7
Cc1ccc(S(=O)(=O)N2CCC[C@H]2C(=O)OCC(=O)N2CCc3ccccc32)cc1,-2,-166,-11,.,31*,0,8,16
CC(C)C[C@H](NC(=O)c1nc[nH]c1C(=O)NCC(=O)OCc1ccccc1)C(=O)OCc1ccccc1,-8,3,2,.,16,2,.,.
O=C1c2cccc3c2N(CCC3)C(=O)C1(F)c1ccccc1 (configuration not stated),0,.,-5,.,17,0,.,.
COc1ccccc1[C@@H]1C(c2cccc(Cl)c2)=NN(c2ccccc2)[C@H]1C(=O)N1CCOC1=O,-8,5,7,-10,7,2,.,.
N#C/C(=C\c1cn(Cc2ccccc2C#N)c2ccccc12)C(=O)NCc1cccs1,2,.,.,-6,.,.,.,.
CCOC(=O)c1cnc2ccc(OC)cc2c1NCc1ccccc1,-5,-2,-4,1,4,0,.,.
O=Cc1ccc(N2CCCC2)c([N+](=O)[O-])c1,0,-3,3,-4,6,-2,.,.
SMILES,beta cell repl,TLR9-MyD88 inh,NOD2-RIPK2 inh,TLR4-MyD88 BLA,MC4R antagonist,MC4R barr agon,cAMP nonselect,MC4R antag conf
CC(=O)N1CCN(c2ccc([N+](=O)[O-])cc2)CC1,0,7,-8,-12,6,-2,.,.
O=C(NCC(c1ccco1)N1CCc2ccccc21)C(=O)Nc1ccccc1F (configuration not stated),-3,-6,5,.,1,-2,.,.
COc1ccccc1-c1cc2nc(-c3ccccc3)cc(N3CCN(C(=O)c4ccoc4)CC3)n2n1,.,-3,11,.,30*,0,3,8
CC(C)NC(=O)C1(C)CCN1C(=O)c1cccn1C (configuration not stated),.,.,-18,.,5,0,.,.
COc1ccc(N2CCN(c3nc(Cl)nc(Nc4ccc(F)cc4)n3)CC2)cc1,-3,-7,2,3,38*,-3,14*,55*
Cc1noc(C)c1CN1C(=O)c2cccc([N+](=O)[O-])c2C1=O,-3,-6,0,.,30*,0,1,-10
CCOC(=O)c1cnc2ccc(OCC)cc2c1NCc1ccccc1OC,-3,-14,-8,3,48*,2,16*,48*
CCOC(=O)/C=C/C(=O)Nc1cccc([N+](=O)[O-])c1,-7,5,9,14,34*,-5,26*,60*
Cc1ccc(OCCn2cc(/C=C/C(=O)O)c3ccccc32)cc1,-2,1,1,.,23,-1,.,.
Cc1cc2occ(CC(=O)Nc3nnc(C4CC4)s3)c2cc1C,-2,-6,-3,5,5,-1,.,.
